Read-outs that look alike come from different tables or passages of the source.
Key:
[1] = Thermogravimetric analysis; assay type: physicochemical; settings: TGA; for Temperature of solvent loss: 10 °C/min under nitrogen; for Number of water molecules: from weight loss; for Percent weight loss: solvent loss
Procedure, shortened: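 Instrument calibrated with indium and aluminum. 2.5 mg to 4.5 mg of each test compound in an alumina crucible, heated from 25 °C to 200 °C at 10 °C/min under nitrogen flowing at 2 mL/min; weight loss recorded against temperature.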

[2] = test system: Hs27 cells; experiment: MTS cell viability assay in Hs27 cells; assay type: cell-based
[3] = test system: HaCaT cells; experiment: MTS cell viability assay in HaCaT cells; assay type: cell-based, human
[4] = cited from earlier work
[5] = test system: Jurkat cells; experiment: MTS cell viability assay in Jurkat cells; assay type: cell-based
[6] = Differential scanning calorimetry; assay type: physicochemical; settings: DSC; for Mp (transition from solid crystalline phase to liquid crystalline phase): first phase transition; for Cp (clearing point): liquid crystalline phase to liquid melt phase
Procedure, shortened: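 Dry test compounds kept under vacuum against moisture uptake; 1.0 to 1.5 mg weighed into Tzero aluminum pans sealed with hermetic lids, empty sealed pan as reference. Instrument calibrated with indium for temperature and enthalpy. Scanned 20°C to 250°C at 2.5°C/min; phase transitions taken from the thermograms.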

[7] = test system: Jurkat cells; experiment: Apoptosis assay; assay type: cell-based
[8] = Solubility of stock solutions in DMSO and in cell culture medium; assay type: physicochemical; settings: 100 mM stock solution in dimethyl sulfoxide
Procedure, shortened: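 Test compounds and the octylthioglucoside reference were each made up as 100 mM stocks in DMSO. Solubility was judged by eye. An aliquot of each stock was added to cell culture medium, vortexed for 5 sec, centrifuged at 1,400 rpm for 1 min, and checked for precipitate. Stocks that precipitated were diluted further before cytotoxicity testing.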

[9] = Hs27 cells, MTS assay, 20 h exposure
[10] = HaCaT cells, MTS assay, 20 h exposure
[11] = Jurkat cells, MTS assay, 20 h exposure

SMILES | Decomposition Temperature [1] [°C] | Temperature of solvent loss [1] [°C] | Number of water molecules [1] | Percent weight loss [1] [%] | toxicity (cell viability) in words [2, 9] | toxicity (cell viability) in words [5, 11] | further results
CCCCCCCCCCCCCCO[C@@H]1OC[C@@H](O)[C@H](O)[C@H]1O [Compound 9e, Tetradecyl β-D-xylopyranoside] | 294.8 ± 7.15 | 100.1 ± 2.93 | 0.5 | 1.87±1.08 |  |  | 
CCCCCCO[C@@H]1OC[C@@H](O)[C@H](O)[C@H]1O [Compound 9a, Hexyl β-D-xylopyranoside] | 262.8 ± 4.34 | 81.74 ± 0.41 | 0.4 | 2.50±0.66 |  |  | 
CCCCCCCCCCCCO[C@@H]1OC[C@@H](O)[C@H](O)[C@H]1O [Compound 9d, Dodecyl β-D-xylopyranoside] | 290.4 ± 10.5 | 86.35 ± 0.98 | 0.3 | 1.56±0.09 |  |  | 
CCCCCCCCO[C@@H]1OC[C@@H](O)[C@H](O)[C@H]1O [Compound 9b, Octyl β-D-xylopyranoside] | 267.1 ± 9.15 | 85.32 ± 0.55 | 0.5 | 2.35±0.91 | moderate toxicity | moderate toxicity | toxicity (cell viability) in words [3, 10]: moderate toxicity; Cp (clearing point) ([4]; reported previously ref 23): 96.9 °C; Mp (transition from solid crystalline phase to liquid crystalline phase) ([4]; reported previously ref 23): 64.5 °C; Cp (clearing point) ([4]; reported previously ref 24): 103.3 °C; Mp (transition from solid crystalline phase to liquid crystalline phase) ([4]; reported previously ref 24): 67.5 °C; Mp (transition from solid crystalline phase to liquid crystalline phase) [6]: 72.5 °C; Cp (clearing point) [6]: 99.4 °C
O[C@@H]1[C@@H](O)[C@H](OCCC(F)(F)C(F)(F)C(F)(F)C(F)(F)C(F)(F)C(F)(F)F)OC[C@H]1O [Compound 9g, 3,3,4,4,5,5,6,6,7,7,8,8,8-Tridecafluorooctyl β-D-xylopyranoside] |  | 50.57 ± 1.64 | 0.9 | 2.64±0.83 |  |  | toxicity (cell viability) in words [2]: moderate toxicity; toxicity (cell viability) in words [3]: moderate toxicity; mode of cell death [7]: apoptosis and not necrosis; toxicity (cell viability) in words [5]: moderate toxicity; Mp (transition from solid crystalline phase to liquid crystalline phase) [6]: 105.1 °C; Cp (clearing point) [6]: 147.0 °C
CCCCCCCCCCO[C@@H]1OC[C@@H](O)[C@H](O)[C@H]1O [Compound 9c, Decyl β-D-xylopyranoside] | 277.2 ± 11.5 | 96.63 ± 0.44 | 0.5 | 2.69±0.07 | moderate toxicity | moderate toxicity | toxicity (cell viability) in words [3, 10]: moderate toxicity
CCCCCCCCCCCCCCCCO[C@@H]1OC[C@@H](O)[C@H](O)[C@H]1O [Compound 9f, Hexadecyl β-D-xylopyranoside] |  | 103.4 ± 1.95 | 0.3 | 1.24±0.49 |  |  | 
CCCCCCCCS[C@@H]1O[C@H](CO)[C@@H](O)[C@H](O)[C@H]1O [OTG, octylthioglucoside, reference compound] |  |  |  |  | moderate toxicity | moderate toxicity | solubility in DMSO [8]: readily soluble
